From ChEMBL document CHEMBL4689842, “EUbOPEN Chemogenomics Library wave 1” (2021)

Columns and labels:
[1] = test system: Fibroblast; assay: Incucyte cell viability with human fibroblast; assay type: toxicity, cell-based; conditions: 10 µM, compound concentration 10 uM; also: filed as whole numbers so only -1 and 0 and 1 occur
[2] = test system: HEK-293T; assay: Multiplex assay against HEK293T; assay type: toxicity, cell-based; conditions: human;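 as to Population Tubulin-Different-Phenotype (%): share of the cells with healthy nuclei that show this phenotype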
Summary of the method: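 Cells stained live at seeding with Hoechst33342, BioTracker Green Microtubule Cytoskeleton Dye, MitoTracker Red and Annexin V Alexa Fluor 680 were imaged on a CQ1 microscope at 37°C and 5% CO2 after compound addition. Their classification by CellPathfinder machine-learning gating ran from Hoechst high-intensity objects versus normal cells, to healthy, pyknosed or fragmented nuclei among normal cells, to mitotic or apoptotic among pyknosed cells. Tubulin, mitochondrial-mass and membrane-permeability phenotypes are per cents of healthy-nucleus cells.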

[3] = 12 h, 1 µM, compound concentration 1 uM, replicate 1
[4] = 12 h, 1 µM, compound concentration 1 uM, replicate 2
[5] = 12 h, 10 µM, compound concentration 10 uM, replicate 1
[6] = 12 h, 10 µM, compound concentration 10 uM, replicate 2
[7] = 24 h, 1 µM, compound concentration 1 uM, replicate 1
[8] = 24 h, 1 µM, compound concentration 1 uM, replicate 2
[9] = 24 h, 10 µM, compound concentration 10 uM, replicate 1
[10] = 24 h, 10 µM, compound concentration 10 uM, replicate 2
[11] = 48 h, 1 µM, compound concentration 1 uM, replicate 1
[12] = 48 h, 1 µM, compound concentration 1 uM, replicate 2
[13] = 48 h, 10 µM, compound concentration 10 uM, replicate 1
[14] = 48 h, 10 µM, compound concentration 10 uM, replicate 2

In the case of `Cl.NC[C@@H]1O[C@H](C23CC4CC(CC(C4)C2)C3)Cc2c1ccc(O)c2O`, the “Growth Rate” value ([1]; 6 h, replicate number 1, timepoint 6 hours) was 0, the “Growth Rate” value ([1]; 12 h, replicate number 1, timepoint 12 hours) was 0 and the “Growth Rate” value ([1]; 18 h, replicate number 1, timepoint 18 hours) was 0. The “Growth Rate” value ([1]; 24 h, replicate number 1, timepoint 24 hours) was 0, the “Population Apoptotic (%)” value [2, 3] was 34% and the “Population Fragmented Nuclei (%)” value [2, 3] was 10%. For the same molecule, the “Population Healthy Nuclei (%)” value [2, 3] was 49%, the “Population Hoechst High Intensity Objects (%)” value [2, 3] was 11% and the “Population Membrane Permeable-Phenotype (%)” value [2, 3] was 2%. The “Population Mitochondria Different-Phenotype (%)” value [2, 3] was 80%, the “Population Mitotic Cells (%)” value [2, 3] was 65% and the “Population Normal (%)” value [2, 3] was 88%. The “Population Pyknosed Nuclei (%)” value [2, 3] was 40%, the “Population Tubulin-Different-Phenotype (%)” value [2, 3] was 55% and the “Total Cell Count” value [2, 3] was 321. For the same molecule, the “Population Apoptotic (%)” value [2, 4] was 7%, the “Population Fragmented Nuclei (%)” value [2, 4] was 3% and the “Population Healthy Nuclei (%)” value [2, 4] was 47%. For the same molecule, the “Population Hoechst High Intensity Objects (%)” value [2, 4] was 2%, the “Population Membrane Permeable-Phenotype (%)” value [2, 4] was 8% and the “Population Mitochondria Different-Phenotype (%)” value [2, 4] was 38%. The “Population Mitotic Cells (%)” value [2, 4] was 92%, the “Population Normal (%)” value [2, 4] was 97% and the “Population Pyknosed Nuclei (%)” value [2, 4] was 48%. For the same molecule, the “Population Tubulin-Different-Phenotype (%)” value [2, 4] was 47%, the “Total Cell Count” value [2, 4] was 267 and the “Population Apoptotic (%)” value [2, 5] was 60%. For the same molecule, the “Population Fragmented Nuclei (%)” value [2, 5] was 10%, the “Population Healthy Nuclei (%)” value [2, 5] was 8% and the “Population Hoechst High Intensity Objects (%)” value [2, 5] was 16%. The “Population Membrane Permeable-Phenotype (%)” value [2, 5] was 0%, the “Population Mitochondria Different-Phenotype (%)” value [2, 5] was 94% and the “Population Mitotic Cells (%)” value [2, 5] was 39%. The “Population Normal (%)” value [2, 5] was 83%, the “Population Pyknosed Nuclei (%)” value [2, 5] was 80% and the “Population Tubulin-Different-Phenotype (%)” value [2, 5] was 58%. The “Total Cell Count” value [2, 5] was 245, the “Population Apoptotic (%)” value [2, 6] was 37% and the “Population Fragmented Nuclei (%)” value [2, 6] was 7%. For the same molecule, the “Population Healthy Nuclei (%)” value [2, 6] was 6%, the “Population Hoechst High Intensity Objects (%)” value [2, 6] was 11% and the “Population Membrane Permeable-Phenotype (%)” value [2, 6] was 9%. For the same molecule, the “Population Mitochondria Different-Phenotype (%)” value [2, 6] was 54%, the “Population Mitotic Cells (%)” value [2, 6] was 62% and the “Population Normal (%)” value [2, 6] was 88%. The “Population Pyknosed Nuclei (%)” value [2, 6] was 86%, the “Population Tubulin-Different-Phenotype (%)” value [2, 6] was 27% and the “Total Cell Count” value [2, 6] was 204. The “Population Apoptotic (%)” value [2, 7] was 34%, the “Population Fragmented Nuclei (%)” value [2, 7] was 10% and the “Population Healthy Nuclei (%)” value [2, 7] was 65%. The “Population Hoechst High Intensity Objects (%)” value [2, 7] was 13%, the “Population Membrane Permeable-Phenotype (%)” value [2, 7] was 0% and the “Population Mitochondria Different-Phenotype (%)” value [2, 7] was 46%. For the same molecule, the “Population Mitotic Cells (%)” value [2, 7] was 65%, the “Population Normal (%)” value [2, 7] was 86% and the “Population Pyknosed Nuclei (%)” value [2, 7] was 24%. The “Population Tubulin-Different-Phenotype (%)” value [2, 7] was 43%, the “Total Cell Count” value [2, 7] was 389 and the “Population Apoptotic (%)” value [2, 8] was 12%. For the same molecule, the “Population Fragmented Nuclei (%)” value [2, 8] was 4%, the “Population Healthy Nuclei (%)” value [2, 8] was 67% and the “Population Hoechst High Intensity Objects (%)” value [2, 8] was 1%. For the same molecule, the “Population Membrane Permeable-Phenotype (%)” value [2, 8] was 11%, the “Population Mitochondria Different-Phenotype (%)” value [2, 8] was 20% and the “Population Mitotic Cells (%)” value [2, 8] was 87%. The “Population Normal (%)” value [2, 8] was 98%, the “Population Pyknosed Nuclei (%)” value [2, 8] was 28% and the “Population Tubulin-Different-Phenotype (%)” value [2, 8] was 52%. For the same molecule, the “Total Cell Count” value [2, 8] was 310, the “Population Apoptotic (%)” value [2, 9] was 36% and the “Population Fragmented Nuclei (%)” value [2, 9] was 15%. For the same molecule, the “Population Healthy Nuclei (%)” value [2, 9] was 10%, the “Population Hoechst High Intensity Objects (%)” value [2, 9] was 13% and the “Population Membrane Permeable-Phenotype (%)” value [2, 9] was 4%. The “Population Mitochondria Different-Phenotype (%)” value [2, 9] was 78%, the “Population Mitotic Cells (%)” value [2, 9] was 63% and the “Population Normal (%)” value [2, 9] was 86%. For the same molecule, the “Population Pyknosed Nuclei (%)” value [2, 9] was 73%, the “Population Tubulin-Different-Phenotype (%)” value [2, 9] was 73% and the “Total Cell Count” value [2, 9] was 258. The “Population Apoptotic (%)” value [2, 10] was 39%, the “Population Fragmented Nuclei (%)” value [2, 10] was 9% and the “Population Healthy Nuclei (%)” value [2, 10] was 14%. For the same molecule, the “Population Hoechst High Intensity Objects (%)” value [2, 10] was 15%, the “Population Membrane Permeable-Phenotype (%)” value [2, 10] was 32% and the “Population Mitochondria Different-Phenotype (%)” value [2, 10] was 12%. The “Population Mitotic Cells (%)” value [2, 10] was 60%, the “Population Normal (%)” value [2, 10] was 84% and the “Population Pyknosed Nuclei (%)” value [2, 10] was 76%. For the same molecule, the “Population Tubulin-Different-Phenotype (%)” value [2, 10] was 76%, the “Total Cell Count” value [2, 10] was 205 and the “Population Apoptotic (%)” value [2, 11] was 14%. The “Population Fragmented Nuclei (%)” value [2, 11] was 11%, the “Population Healthy Nuclei (%)” value [2, 11] was 80% and the “Population Hoechst High Intensity Objects (%)” value [2, 11] was 6%. For the same molecule, the “Population Membrane Permeable-Phenotype (%)” value [2, 11] was 6%, the “Population Mitochondria Different-Phenotype (%)” value [2, 11] was 5% and the “Population Mitotic Cells (%)” value [2, 11] was 85%. For the same molecule, the “Population Normal (%)” value [2, 11] was 93%, the “Population Pyknosed Nuclei (%)” value [2, 11] was 7% and the “Population Tubulin-Different-Phenotype (%)” value [2, 11] was 17%. The “Total Cell Count” value [2, 11] was 773, the “Population Apoptotic (%)” value [2, 12] was 8% and the “Population Fragmented Nuclei (%)” value [2, 12] was 5%. For the same molecule, the “Population Healthy Nuclei (%)” value [2, 12] was 83%, the “Population Hoechst High Intensity Objects (%)” value [2, 12] was 1% and the “Population Membrane Permeable-Phenotype (%)” value [2, 12] was 23%. For the same molecule, the “Population Mitochondria Different-Phenotype (%)” value [2, 12] was 3%, the “Population Mitotic Cells (%)” value [2, 12] was 92% and the “Population Normal (%)” value [2, 12] was 98%. The “Population Pyknosed Nuclei (%)” value [2, 12] was 11%, the “Population Tubulin-Different-Phenotype (%)” value [2, 12] was 42% and the “Total Cell Count” value [2, 12] was 440. For the same molecule, the “Population Apoptotic (%)” value [2, 13] was 23%, the “Population Fragmented Nuclei (%)” value [2, 13] was 21% and the “Population Healthy Nuclei (%)” value [2, 13] was 10%. The “Population Hoechst High Intensity Objects (%)” value [2, 13] was 15%, the “Population Membrane Permeable-Phenotype (%)” value [2, 13] was 38% and the “Population Mitochondria Different-Phenotype (%)” value [2, 13] was 0%. For the same molecule, the “Population Mitotic Cells (%)” value [2, 13] was 76%, the “Population Normal (%)” value [2, 13] was 84% and the “Population Pyknosed Nuclei (%)” value [2, 13] was 67%. For the same molecule, the “Population Tubulin-Different-Phenotype (%)” value [2, 13] was 46%, the “Total Cell Count” value [2, 13] was 286 and the “Population Apoptotic (%)” value [2, 14] was 55%. For the same molecule, the “Population Fragmented Nuclei (%)” value [2, 14] was 11%, the “Population Healthy Nuclei (%)” value [2, 14] was 24% and the “Population Hoechst High Intensity Objects (%)” value [2, 14] was 16%. The “Population Membrane Permeable-Phenotype (%)” value [2, 14] was 56%, the “Population Mitotic Cells (%)” value [2, 14] was 44% and the “Population Normal (%)” value [2, 14] was 83%. The “Population Pyknosed Nuclei (%)” value [2, 14] was 63%, the “Population Tubulin-Different-Phenotype (%)” value [2, 14] was 66% and the “Total Cell Count” value [2, 14] was 190.
